Data taken from ChEMBL document CHEMBL3259537, “Design of a truncated cardiotoxin-I analogue with potent insulinotropic activity” (J Med Chem, 2014).
Activity calls are given as the source filed them. The rule behind the calls is not given here.

How the values were obtained:
[1] = Induction of intracellular calcium release in rat INS-1E cells by fluorescence assay; type: functional, cell-based
Method in brief: (§1)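 INS-1E cells were harvested by scraping (5×10^5 cells/mL) and loaded 30 min at 37 °C with 4 μM Fura-2-AM plus 2.5 mM probenecid in KRBH (10 mM glucose, pH 7.4). After washing, 20000 cells/well were read immediately after peptide addition (10^-12–10^-5 M range) at excitation 340/380 nm, emission 495 nm. [Ca2+]i was calculated by the Grynkiewicz equation (Kd 225 nM).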

[2] = Cytotoxicity against rat INS-1E cells by LDH assay; type: cell-based
Method in brief: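 INS-1E cells were seeded at 2×10^4 cells/well and grown 24 h at 37 °C, then exposed to increasing peptide concentrations in serum-free medium. LDH released into the medium from dead cells was measured with a commercial kit and expressed as % of maximum LDH release after cell lysis.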

[3] = test system: INS-1E; assay: Insulinotropic activity in rat INS-1E cells assessed as insulin exocytosis after 2 hrs by RIA in presence of K-ATP channel opener diazoxide; type: functional, cell-based
Method in brief: (§2)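 INS-1E cells (2×10^5/well) were seeded 2 days before use. They were starved 2 h in glucose-free KRBH with 0.1% BSA, washed, and held another 30 min at 37 °C. Cells were then incubated 2 h at 37 °C with peptide, with 20 mM glucose or without glucose. Secreted insulin in the medium was measured by RIA against a rat insulin standard.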

[4] = test system: INS-1E; assay: Insulinotropic activity in rat INS-1E cells assessed as insulin exocytosis after 2 hrs by RIA in presence of glucose; type: functional, cell-based; method in brief: as §2
[5] = test system: INS-1E; assay: Effect on NGF-induced intracellular calcium release in rat INS-1E cells at 10^-9 M by fluorescence assay; type: functional, cell-based
[6] = test system: INS-1E; assay: Insulinotropic activity in rat INS-1E cells assessed as insulin exocytosis after 2 hrs by RIA in presence of Ca2+ channel blocker nifedipine; type: functional, cell-based; method in brief: as §2
[7] = test system: Aorta; assay: Induction of rat aortic ring contraction at 10'5 M; type: functional, tissue-based
[8] = test system: INS-1E; assay: Insulinotropic activity in rat INS-1E cells assessed as insulin exocytosis at 10^-6 M after 2 hrs by RIA; type: functional, cell-based; method in brief: as §2
[9] = test system: INS-1E; assay: Induction of intracellular calcium release in rat INS-1E cells at 10^-6 M by fluorescence assay; type: functional, cell-based; method in brief: as §1
[10] = test system: INS-1E; assay: Effect on NGF-induced intracellular calcium release in rat INS-1E cells at 10^-8 to 10^-5 M by fluorescence assay; type: functional, cell-based
[11] = test system: INS-1E; assay: Insulinotropic activity in rat INS-1E cells assessed as insulin exocytosis after 2 hrs by RIA in presence of PKA inhibitor H89; type: functional, cell-based
Method in brief: (§3)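 INS-1E cells (2×10^5/well) were pretreated 30 min with H89 (40 μM) or 2',5'-dideoxyadenosine (50 μM). They were then starved 2 h plus 30 min in glucose-free KRBH/0.1% BSA and incubated 2 h at 37 °C with peptide ± 20 mM glucose. Insulin in the medium was quantified by RIA against a rat insulin standard.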

[12] = test system: INS-1E; assay: Insulinotropic activity in rat INS-1E cells assessed as insulin exocytosis after 2 hrs by RIA in presence of adenylyl cyclase inhibitor 2',5'-dideoxy-adenosine; type: functional, cell-based; method in brief: as §3
[13] = test system: INS-1E; assay: Insulinotropic activity in rat INS-1E cells assessed as insulin exocytosis after 2 hrs by RIA in presence of ATP depletor 2-deoxy-D-glucose; type: functional, cell-based; method in brief: as §2
[14] = test system: INS-1E; assay: Inhibition of [86]-Rb+-efflux in rat INS-1E cells incubated for 30 mins followed by high-phosphate buffer addition by scintillation counting analysis; type: functional, cell-based; conditions: in the assay text read “high-potassium” for “high-phosphate”
Method in brief: (§4)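 INS-1E cells (2×10^5/well) were loaded overnight at 37 °C with 86RbCl (0.02 µCi/mL) in medium. They were then incubated 30 min at 37 °C in low-K buffer (4.6 mM KCl, pH 7.4) ± peptide, switched to high-K buffer (140 mM KCl) ± peptide, and efflux was followed over time by scintillation counting. Efflux is % of total 86Rb+ (medium plus cells); IC50 values are from three independent experiments in triplicate.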

[15] = test system: INS-1E; assay: Inhibition of [86]-Rb+-efflux in rat INS-1E cells at 10^8 to 10'6 M incubated for 30 mins followed by high-phosphate buffer addition by scintillation counting analysis; type: functional, cell-based; conditions: in the assay text read “high-potassium” for “high-phosphate”; method in brief: as §4

| SMILES | EC50 [1] [nM] | Activity [2] | Activity [3] | Activity [4] | Activity [5] | Activity [6] | Activity [7] | Activity [8] | Activity [9] | Activity [10] | Activity [11] | Activity [12] | Activity [13] | Activity [14] | inhibition [15] |
| --- | --- | --- | --- | --- | --- | --- | --- | --- | --- | --- | --- | --- | --- | --- | --- |
| CC(C)C[C@@H]1NC(=O)[C@H](CO)NC(=O)[C@H](CC(N)=O)NC(=O)[C@H](CCCCN)NC(=O)[C@@H]2CCCN2C(=O)[C@@H](NC(=O)[C@@H](N)C(C)C)CSSC[C@@H](C(=O)N[C@H]2CSSC[C@H](C(=O)N[C@@H](CC(N)=O)C(=O)O)NC(=O)[C@H](CCCNC(=N)N)NC(=O)[C@H](CC(=O)O)NC(=O)[C@H]([C@@H](C)O)NC(=O)[C@H](CC(N)=O)NC2=O)NC(=O)[C@H](C(C)C)NC(=O)[C@H](Cc2ccc(O)cc2)NC(=O)[C@H](CCCCN)NC(=O)[C@H](C(C)C)NC(=O)[C@H](CC(C)C)NC1=O | 2.14 | Non-toxic |  |  |  |  |  |  |  |  |  |  |  |  |  |
| CC(C)C[C@@H]1NC(=O)[C@H](CO)NC(=O)[C@H](CC(N)=O)NC(=O)[C@H](CCCCN)NC(=O)[C@@H]2CCCN2C(=O)[C@@H](NC(=O)[C@@H](N)C(C)C)CSSC[C@@H](C(=O)N[C@H]2CSSC[C@H](C(=O)N[C@@H](CC(N)=O)C(=O)O)NC(=O)[C@H](CCCNC(=N)N)NC(=O)[C@H](CC(=O)O)NC(=O)[C@H]([C@@H](C)O)NC(=O)[C@H](CC(N)=O)NC2=O)NC(=O)[C@H](CCCCN)NC(=O)[C@H](Cc2ccc(O)cc2)NC(=O)[C@H](CCCCN)NC(=O)[C@H](C(C)C)NC(=O)[C@H](CC(C)C)NC1=O |  | Non-toxic | Active | Dose-dependent effect | inactive | inactive | inactive | Active | Active | Active | Dose-dependent effect | Dose-dependent effect | Active | Dose-dependent effect |  |
| CN(CCc1ccc(Cl)c(Cl)c1)CC(O)COc1ccc(NS(C)(=O)=O)cc1 (stereo unspecified) |  |  |  |  |  |  |  |  |  |  |  |  |  |  | Active |
